Screening results deposited in PubChem by several laboratories.
ABCG2 inh – blocks JC-1 efflux by human ABCG2 transporter. Q9UNQ0. IgMXP3 cells, flow cytometry. inhibition, % at 6.6 µM. 0.1% of 190,000 active;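 active = inhibition above 80%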;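 also: 0% = DMSO and 100% = nicardipine control wells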
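Assay system – ABCG2 IgMXP3 and barcoded ABCB1 CCRF-Adr cell mix · Input – 3 million cells/mL in well · Reagent – JC-1 fluorescent substrate · Compound – single test compound dose, 6.6 µM final · Timing – 10 min exposure at 25 °C with rotation, no wash · Detection – flow cytometry of retained JC-1 fluorescence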
Avidin fluor – avidin bead compound fluorescence profile; Avidin beads, compound fluorescence 488/530 nm, flow cytometry; stronger effect = higher value; 0.38% of 220,000 active; fluorescence (KMESF) at 10 µM; AID 1775; in the data active = fluorescence above about 47
GSH bead fluor – GSH bead compound fluorescence profile; 0.25% of 190,000 active; AID 1776; GSH beads flow cytometry, compound fluorescence 488/530 nm; stronger effect = higher value; fluorescence (KMESF) at 10 µM; in the data active = fluorescence above about 89;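 also: glutathione beads carrying GST-tagged Bcl family fusion proteins plus one bare bead set; values are compound well signal with DMSO vehicle wells as background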
ABCB1 inh – human ABCB1 inhibition, ABCG2 as counter-screen | P08183 | CCRF-Adr cells, JC-1 efflux, flow cytometry | inhibition, % at 6.6 µM | 0.067% of 190,000 active | AID 1326; in the data active = inhibition above about 40%;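 also: 0% = vehicle and 100% = reference inhibitor; higher value means more JC-1 retained so stronger ABCB1 efflux block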
PKD1 kinase inh – inhibitors of human PKD1 kinase | PKD1 kinase fluorescence polarization assay | Q15139 | inhibition, % (test concentration not listed) | 0.056% of 200,000 active
Lmaj promast – reduces viability of Leishmania major promastigotes; resazurin fluorescence viability; inhibition, % at 10 µM; 9% of 200,000 active;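 also: promastigotes grown with compound for 44 hours at 28 °C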
An asterisk follows results filed as active; · = no result shown. This excerpt belongs to a sample that is enriched for hits. Rule as the data show it, unless noted: active = inhibition above about 50%; inactive = the rest.

SMILES	ABCG2 inh	Avidin fluor	GSH bead fluor	ABCB1 inh	PKD1 kinase inh	Lmaj promast
O=C(/C=C\c1ccc2c(c1)OCO2)Nc1c2c(nn1-c1ccc(Cl)cc1)CSC2	-0.9	3	16	-0.3	-8.8	95.3*
CCn1c(SC)nnc1-c1sc2cc(Cl)ccc2c1Cl	54.4	17	35	15.0	-1.0	87.5*
C/C(Cn1cnc([N+](=O)[O-])n1)=N/NC(=O)COc1c(Cl)cc(Cl)cc1Cl	3.2	2	8	0.7	-10.2	23.0
CCC(C)(C)NC(=O)C(OC(=O)c1cc2sccc2n1C)c1ccc(OC)cc1 (configuration not stated)	1.5	7	63	0.3	4.7	6.2
O=C(c1ccccc1)N1CCC(c2nc3c(nnn3Cc3ccco3)c(=O)[nH]2)CC1	-0.1	7	26	-0.3	-11.3	-0.6
CCOC(=O)N1CCC(=C2c3ccc(Cl)cc3CCc3cccnc32)CC1	·	8	20	·	-4.7	13.6
O=c1c(Cc2ccc(Cl)cc2Cl)c(O)ccn1CCCN1CCOCC1	1.3	8	12	0.5	10.5	-0.8
Cc1ccc(NC(=O)c2cc(N3CCOCC3)nc3ccccc23)cc1	21.5	9	33	1.5	-14.1	4.8
c1ccc(N/N=C(\Cc2nc3ccccc3[nH]2)c2ccccc2)cc1	-1.1	15	20	-0.3	7.8	9.2
O=C(CN1CCN(c2ccc(O)cc2)CC1)Nc1ccc(SC(F)F)cc1	22.2	13	10	0.5	0.1	56.6*
O=C(COC(=O)c1cc(C(F)(F)F)cc(C(F)(F)F)c1)NCc1ccc(Cl)cc1	-2.4	14	5	-0.1	-2.2	50.3*
O=C(Nc1ccc([N+](=O)[O-])cc1)C1CC1(c1ccccc1)c1ccccc1 (configuration not stated)	47.0	5	13	0.6	-5.5	2.0
COc1cccc(OCCCCN2CCCCC2)c1	-0.6	18	25	-0.3	-8.8	97.4*
O=C(O)CCC(=O)Nc1ccc(S(=O)(=O)NCCc2ccccc2)cc1	·	6	·	·	·	·
N#C/C(=N\Nc1ccc(F)cc1)C(=N)N1CCCCCC1	4.7	12	13	0.3	-1.9	49.4
CS(=O)(=O)N(CC(=O)O)c1cc(Cl)cc(Cl)c1	0.5	14	37	0.0	-10.6	-5.3
O=C(Nc1ccc(Cl)cc1Cl)C1=Cc2ccccc2OC1	-0.3	9	14	0.1	-4.3	-5.9
Cc1cccc(C(=O)NNC(=O)c2ccccc2)c1	0.5	7	8	0.0	-7.7	28.0
Oc1ccccc1/C=N/Nc1cc(N2CCCC2)nc(N2CCCC2)n1	4.8	14	23	0.3	-6.1	96.1*
CN1C/C(=C/c2cccnc2)C(=O)/C(=C/c2cccnc2)C1	-1.9	11	14	0.0	-5.6	100.3*
CCOC(=O)c1c(C)[nH]c(C)c1C(=O)COC(=O)c1cc2ccccc2cc1OC	1.3	15	10	0.5	-6.4	64.3*
CCOc1cc(/C=N/NC(=O)CN2CCCCC2)ccc1OCc1ccc(Cl)cc1	·	11	10	·	-17.7	98.9*
CC(=O)N1CCN(c2ccccc2NC(=O)COc2cc(C)ccc2C(C)C)CC1	4.0	10	22	1.9	-8.3	30.3
O=C(C1=C(O)/C(=C/c2ccc(O)cc2)CCC1)C(F)(F)F	1.6	20	18	0.3	-5.6	56.0*
COC(=O)c1ccc(SCC(=O)N2CCC(C)CC2)c([N+](=O)[O-])c1	11.4	15	10	·	-0.1	63.5*
SMILES	ABCG2 inh	Avidin fluor	GSH bead fluor	ABCB1 inh	PKD1 kinase inh	Lmaj promast
CCCCn1c(NC(=O)c2ccccc2)c(C#N)c2nc3ccccc3nc21	·	8	18	·	2.2	97.3*
CC(C(=O)Nc1ccc([N+](=O)[O-])cc1)N1CCN(C/C=C/c2ccccc2)CC1 (configuration not stated)	4.3	7	15	1.5	-0.8	81.9*
COc1ccc(OCCOCCN2CCOCC2)cc1	2.3	9	24	0.2	-0.7	-1.4
CN1CCN(C(=O)C23CC4CC(C2)CC(c2ccccc2)(C4)C3)CC1	3.4	6	20	4.7	5.7	18.2
Cc1ccc(-n2cc(CN(C)Cc3ncc[nH]3)c(-c3cccc(C)c3)n2)cc1	2.2	11	12	2.5	-0.7	83.4*
CCOc1ccccc1NC(=O)CCN(c1ccc(C)cc1)S(=O)(=O)c1ccccc1	19.5	12	8	2.2	-6.2	81.4*
N#C/C(=C\c1ccc(-c2cccc([N+](=O)[O-])c2)o1)c1nnc(N2CCOCC2)n1-c1ccccc1	-0.6	19	10	-0.1	-0.7	63.1*
CCOc1nc(NCCc2ccc(OC)c(OC)c2)nc(NC(C)(C)CO)n1	1.3	8	8	0.2	-5.0	52.6*
O=C1/C(=C/c2ccc([N+](=O)[O-])cc2)CCc2ccccc21	·	18	·	·	·	·
Cc1ccccc1NC(=S)N(CCCN1CCOCC1)Cc1ccccn1	-3.6	12	19	-0.1	-5.0	65.2*
Cc1ccccc1CSc1nc2n(n1)C(c1cccs1)C1=C(CCCC1=O)N2 (configuration not stated)	3.1	6	16	0.8	-0.2	58.3*
CCC12CN(C(=O)c3ccc(C)cc3)CC(CC)(CN(C(=O)c3ccc(C)cc3)C1)C2=O	2.4	5	10	3.1	-2.3	51.9*
CC1CN(C)C(C)CC1NCc1ccc2c(c1)OCO2 (configuration not stated)	2.1	21	13	0.3	3.4	-1.3
Cc1[nH]c2ccccc2c1C(=O)CSc1nc2ccccc2c(=O)n1CCCN1CCOCC1	2.1	5	32	3.3	-4.0	29.2
CCC(NC(=O)c1ccccc1NC(=O)c1ccccc1)C(=O)NNC(=O)c1cccnc1 (configuration not stated)	·	3	·	·	·	·
NS(=O)(=O)c1ccc(CCNS(=O)(=O)c2ccc(Cl)nc2)cc1	·	8	·	·	·	·
CN1C(c2ccc(F)cc2)=CS/C1=C(\C#N)c1nnc2n1-c1ccccc1SC2	1.2	10	65	1.4	2.1	79.4*
C=CCSc1nc2sc(-c3ccccc3)cc2c(=O)n1N	13.6	37	22	0.8	4.8	-5.1
COc1cc(OC)c(CN2CCN(c3ccc(F)cc3)CC2)cc1Br	3.4	14	13	1.2	-8.3	10.3
O=C(Nc1ccc(S(=O)(=O)NC2=NCCCCC2)cc1)C1COc2ccccc2O1 (configuration not stated)	·	10	·	·	·	·
O=C(NC(=S)NNC(=O)c1cnccn1)c1ccc(Cl)cc1	·	8	·	·	·	·
Cn1c(-c2ccccc2)c(CCO)c2ccccc21	12.6	35	26	0.9	3.7	35.3
CC(=O)N1CCC(C(=O)Nc2ccccc2)(N(Cc2ccccc2)C(=O)c2cccnc2)CC1	0.1	8	267*	0.1	8.7	-1.8
